According to ChEMBL document CHEMBL1155297, “Synthesis, antimicrobial and antioxidant activities of substituted pyrazoles, isoxazoles, pyrimidine and thioxopyrimidine derivatives” (2009):
In brackets after ≈: the same amount, converted by molar mass.

Experiments:
Type in all cases: functional
[1] = test system: Bacillus subtilis; experiment: Antibacterial activity against Bacillus subtilis NCIM 2063 after 24 hrs by microdilution susceptibility method; details: NCIM 2063, 24 h
Outline: (§1)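 MIC by microdilution susceptibility; compounds in DMSO, bacterial suspensions inoculated into wells. Incubation was at 36 °C for 24 h. MIC is the lowest compound concentration showing no turbidity. Chloramphenicol served as reference antibacterial.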

[2] = test system: Proteus vulgaris; experiment: Antibacterial activity against Proteus vulgaris NCIM 2027 at 100 ug/disk after 24 hrs by agar disk diffusion method; details: NCIM 2027, 24 h, read-out: IZ
Outline: (§2)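 Agar disc diffusion on nutrient agar plates pre-inoculated with each bacterium. Sterile 6 mm filter-paper discs were moistened with compound in DMSO at the stated per-disc amount. Plates were incubated at 37 °C, and the growth-inhibition zone diameter was read after 24 h. Each determination was run in triplicate, and the mean of three independent readings is reported.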

[3] = test system: Staphylococcus aureus; experiment: Antibacterial activity against Staphylococcus aureus NCIM 5021 at 200 ug/disk after 24 hrs by agar disk diffusion method; details: NCIM 5021, 24 h, read-out: IZ; outline: as §2
[4] = test system: Klebsiella pneumoniae; experiment: Antibacterial activity against Klebsiella pneumoniae NCIM 2957 at 200 ug/disk after 24 hrs by agar disk diffusion method; details: NCIM 2957, 24 h, read-out: IZ; outline: as §2
[5] = test system: Staphylococcus aureus; experiment: Antibacterial activity against Staphylococcus aureus NCIM 5021 after 24 hrs by microdilution susceptibility method; details: NCIM 5021, 24 h; outline: as §1
[6] = test system: Proteus vulgaris; experiment: Antibacterial activity against Proteus vulgaris NCIM 2027 after 24 hrs by microdilution susceptibility method; details: NCIM 2027, 24 h; outline: as §1
[7] = test system: Bacillus subtilis; experiment: Antibacterial activity against Bacillus subtilis NCIM 2063 at 200 ug/disk after 24 hrs by agar disk diffusion method; details: NCIM 2063, 24 h, read-out: IZ; outline: as §2
[8] = test system: Klebsiella pneumoniae; experiment: Antibacterial activity against Klebsiella pneumoniae NCIM 2957 at 100 ug/disk after 24 hrs by agar disk diffusion method; details: NCIM 2957, 24 h, read-out: IZ; outline: as §2
[9] = test system: Proteus vulgaris; experiment: Antibacterial activity against Proteus vulgaris NCIM 2027 at 200 ug/disk after 24 hrs by agar disk diffusion method; details: NCIM 2027, 24 h, read-out: IZ; outline: as §2
[10] = test system: Staphylococcus aureus; experiment: Antibacterial activity against Staphylococcus aureus NCIM 5021 at 100 ug/disk after 24 hrs by agar disk diffusion method; details: NCIM 5021, 24 h, read-out: IZ; outline: as §2
[11] = test system: Bacillus subtilis; experiment: Antibacterial activity against Bacillus subtilis NCIM 2063 at 100 ug/disk after 24 hrs by agar disk diffusion method; details: NCIM 2063, 24 h, read-out: IZ; outline: as §2
[12] = test system: Klebsiella pneumoniae; experiment: Antibacterial activity against Klebsiella pneumoniae NCIM 2957 after 24 hrs by microdilution susceptibility method; details: NCIM 2957, 24 h; outline: as §1
[13] = test system: Curvularia lunata; experiment: Antifungal activity against Curvularia lunata NCIM 716 at 200 ug/disk after 48 hrs by agar disk diffusion method; details: NCIM 716, 48 h, read-out: IZ
Outline: (§3)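 Fungal disc diffusion on nutrient agar plates pre-inoculated with each fungus. 6 mm sterile paper discs carried the compound in DMSO at the stated amount per disc. Plates were held at 37 °C, and inhibition-zone diameter was measured after 48 h. Values are the mean of three independent triplicate readings.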

[14] = test system: Aspergillus niger; experiment: Antifungal activity against Aspergillus niger NCIM 596 after 48 hrs by microdilution susceptibility method; details: NCIM 596, 48 h
Outline: (§4)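 Broth microdilution MIC; fungal suspensions were inoculated into wells containing compound dissolved in DMSO. Incubation was at 36 °C for 48 h. MIC was recorded as the lowest concentration with no turbidity. Ketoconazole was the reference antifungal.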

[15] = test system: Aspergillus niger; experiment: Antifungal activity against Aspergillus niger NCIM 596 at 200 ug/disk after 48 hrs by agar disk diffusion method; details: NCIM 596, 48 h, read-out: IZ; outline: as §3
[16] = test system: Curvularia lunata; experiment: Antifungal activity against Curvularia lunata NCIM 716 at 100 ug/disk after 48 hrs by agar disk diffusion method; details: NCIM 716, 48 h, read-out: IZ; outline: as §3
[17] = test system: Radical scavenging activity; experiment: Antioxidant activity assessed as DPPH free radical scavenging activity at 100 uM after 20 mins
Outline: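 DPPH scavenging: compound solutions were added to DPPH in dioxane/ethanol and kept at ambient temperature for 20 min. Absorbance was read at 517 nm. The test–control difference was expressed as percent DPPH radical scavenging.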

[18] = test system: Fusarium solani; experiment: Antifungal activity against Fusarium solani NCIM 1330 at 200 ug/disk after 48 hrs by agar disk diffusion method; details: NCIM 1330, 48 h, read-out: IZ; outline: as §3
[19] = test system: Fusarium solani; experiment: Antifungal activity against Fusarium solani NCIM 1330 after 48 hrs by microdilution susceptibility method; details: NCIM 1330, 48 h; outline: as §4
[20] = test system: Aspergillus niger; experiment: Antifungal activity against Aspergillus niger NCIM 596 at 100 ug/disk after 48 hrs by agar disk diffusion method; details: NCIM 596, 48 h, read-out: IZ; outline: as §3
[21] = Antioxidant activity assessed as nitric oxide production at 100 uM after 120 mins by Griess reagent method
Outline: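 Nitric oxide assay with Griess read-out. At intervals, 0.5 ml of incubation solution was mixed with 0.5 ml Griess reagent (1% sulfanilamide, 0.1% N-naphthylethylenediamine dihydrochloride, 2% o-phosphoric acid in water). The control received an equal amount of solvent and was handled identically.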

[22] = test system: Curvularia lunata; experiment: Antifungal activity against Curvularia lunata NCIM 716 after 48 hrs by microdilution susceptibility method; details: NCIM 716, 48 h; outline: as §4
[23] = test system: Fusarium solani; experiment: Antifungal activity against Fusarium solani NCIM 1330 at 100 ug/disk after 48 hrs by agar disk diffusion method; details: NCIM 1330, 48 h, read-out: IZ; outline: as §3

SMILES | zone of inhibition at 100 µg/disc [2] [mm] | zone of inhibition at 200 µg/disc [3] [mm] | zone of inhibition at 200 µg/disc [4] [mm] | zone of inhibition at 200 µg/disc [7] [mm] | zone of inhibition at 100 µg/disc [8] [mm] | zone of inhibition at 200 µg/disc [9] [mm] | zone of inhibition at 100 µg/disc [10] [mm] | zone of inhibition at 100 µg/disc [11] [mm] | zone of inhibition at 200 µg/disc [13] [mm] | zone of inhibition at 200 µg/disc [15] [mm] | zone of inhibition at 100 µg/disc [16] [mm] | inhibition [17] [%] | zone of inhibition at 200 µg/disc [18] [mm] | zone of inhibition at 100 µg/disc [20] [mm] | inhibition [21] [%] | zone of inhibition at 100 µg/disc [23] [mm] | other results
O=C(N[C@H](CO)[C@H](O)c1ccc([N+](=O)[O-])cc1)C(Cl)Cl [CHLORAMPHENICOL] | 42 | 41 | 42 | 44 | 37 | 45 | 35 | 38 | – | – | – | – | – | – | – | – | MIC [1]: 6.25 µg/mL (≈ 19.3 µM); MIC [5]: 6.25 µg/mL (≈ 19.3 µM); MIC [6]: 12.5 µg/mL (≈ 38.7 µM); MIC [12]: 12.5 µg/mL (≈ 38.7 µM)
NC1=NN=C(N)C1C(CS(=O)(=O)c1ccc(Cl)cc1)S(=O)(=O)c1ccc(Cl)cc1 (configuration not stated) | 31 | 36 | 32 | 37 | 30 | 33 | 34 | 35 | 38 | 35 | 34 | 92.4 | 39 | 32 | 92.4 | 35 | MIC [1]: 25 µg/mL (≈ 52.6 µM); MIC [5]: 25 µg/mL (≈ 52.6 µM); MIC [14]: 100 µg/mL (≈ 210 µM); MIC [6]: 50 µg/mL (≈ 105 µM); MIC [19]: 200 µg/mL (≈ 421 µM); MIC [12]: 50 µg/mL (≈ 105 µM); MIC [22]: 100 µg/mL (≈ 210 µM)
CC(=O)N1CCN(c2ccc(OCC3COC(Cn4ccnc4)(c4ccc(Cl)cc4Cl)O3)cc2)CC1 (configuration not stated) [KETOCONAZOLE] | – | – | – | – | – | – | – | – | 44 | 39 | 41 | – | 42 | 36 | – | 38 | MIC [14]: 6.25 µg/mL (≈ 11.8 µM); MIC [19]: 12.5 µg/mL (≈ 23.5 µM); MIC [22]: 6.25 µg/mL (≈ 11.8 µM)
Cc1ccc(S(=O)(=O)CC(C2C(=N)N(C)C(=O)N(C)C2=N)S(=O)(=O)c2ccc(C)cc2)cc1 (configuration not stated) | 8 | 13 | 11 | 14 | 9 | 10 | 11 | 12 | 16 | 13 | 13 | 24.8 | 14 | 10 | 24.6 | 11 | –
NC1=NC(=S)N=C(N)C1C(CS(=O)(=O)c1ccccc1)S(=O)(=O)c1ccccc1 (configuration not stated) | 19 | 25 | 23 | 26 | 21 | 21 | 22 | 23 | 22 | 19 | 19 | 46.9 | 20 | 16 | 45.8 | 18 | –
CN1C(=N)C(C(CC(=O)c2ccc(Cl)cc2)C(=O)c2ccc(Cl)cc2)C(=N)N(C)C1=O (configuration not stated) | 9 | 14 | 10 | 13 | 9 | 11 | 12 | 11 | 15 | 13 | 13 | 29.9 | 16 | 11 | 28.2 | 14 | –
NC1=NC(=O)N=C(N)C1C(CC(=O)c1ccc(Cl)cc1)C(=O)c1ccc(Cl)cc1 (configuration not stated) | 10 | 15 | 13 | 14 | 11 | 12 | 13 | 12 | 18 | 20 | 14 | 41 | 19 | 16 | 39.4 | 17 | –
Cc1ccc(C(=O)CC(C(=O)c2ccc(C)cc2)C2C(N)=NC(=O)N=C2N)cc1 (configuration not stated) | 13 | 15 | 12 | 12 | 10 | 14 | 12 | 11 | 17 | 15 | 15 | 28.6 | 18 | 13 | 27.2 | 14 | –
N=C1ON=C(N)C1C(CS(=O)(=O)c1ccccc1)S(=O)(=O)c1ccccc1 (configuration not stated) | 26 | 31 | 29 | 32 | 26 | 28 | 29 | 30 | 32 | 31 | 29 | 85.8 | 34 | 28 | 84.9 | 31 | –
CN1C(=N)C(C(CS(=O)(=O)c2ccccc2)S(=O)(=O)c2ccccc2)C(=N)N(C)C1=O (configuration not stated) | 10 | 15 | 12 | 16 | 9 | 12 | 13 | 14 | 20 | 16 | 16 | 27.7 | 16 | 14 | 26.9 | 13 | –
Cc1ccc(S(=O)(=O)CC(C2C(=N)ON=C2N)S(=O)(=O)c2ccc(C)cc2)cc1 (configuration not stated) | 24 | 27 | 27 | 29 | 25 | 25 | 26 | 26 | 30 | 29 | 28 | 80.8 | 31 | 26 | 81.5 | 28 | –
